The source of these data is ChEMBL document CHEMBL3861952, “Donepezil-like multifunctional agents: Design, synthesis, molecular modeling and biological evaluation” (Eur J Med Chem, 2016).

Calls of active or inactive are those of the source. No cut-off for these calls is given here.

The species entered for assay [1] is Homo sapiens. Description: Selectivity ratio of IC50 for human recombinant AChE to IC50 for human recombinant BuChE.
For assay [2], the species on record is Homo sapiens. The assay can be described thus: Selectivity index, ratio of IC50 for human recombinant MAOB to IC50 for human recombinant MAOA. In a few lines:
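Separate 30 min pre-incubations at 37 °C of serial inhibitor dilutions with recombinant human MAO-A (360 mU/mL) or MAO-B (67.5 mU/mL). Then 1 mM p-tyramine with HRP/Amplex UltraRed added, pH 7.4, and fluorescence followed ≥1 h. Index taken as IC50(MAO-B)/IC50(MAO-A); ≥3 experiments in triplicate.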

A short description of assay [3]: Antioxidant activity of the compound assessed as time required to induce AAPH-mediated linoleic acid peroxidation (reference value: 40 to 60 mins). In kind it is functional.
Assay [4] is described as follows: Antioxidant activity of the compound assessed as DPPH radical scavenging activity at 50 uM after 60 mins by spectrophotometric method. In kind it is functional. The method in brief: (§1)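 DPPH scavenging: mixture shaken vigorously and left 60 min. Absorbance at 517 nm read and % activity calculated; trolox as comparator. Three replicates averaged.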
Assay [5] is described as follows: Antioxidant activity of the compound assessed as AAPH radical scavenging activity measured as trolox equivalent at 0.1 to 1 uM preincubated for 15 mins with fluorescein followed by addition of AAPH measured every min for 1 hr by oxygen radical absorbance capacity assay. In kind it is functional. The method in brief: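 ORAC: compound diluted in 75 mM PBS pH 7.4 (0.1–1 μM) and pre-incubated 15 min at 37 °C with 70 nM fluorescein. 12 mM AAPH then added and fluorescence (ex 485/em 520) read every minute for 1 h. Net area under the decay curve converted against a trolox standard curve; melatonin as reference.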

Assay [6] can be described thus: Antioxidant activity of the compound assessed as DPPH radical scavenging activity after 60 mins by spectrophotometric method. In kind it is functional. In a few lines: as §1
The nature of assay [7]: Antioxidant activity of the compound assessed as inhibition of Cu2+/ascorbic acid-induced H2O2 production at 0.1 to 1 uM after 10 mins by horse-radish peroxidase/amplex red-based fluorometric method. Type of assay: functional. In a few lines:
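H2O2 generated by 0.2 μM Cu(II) plus 10 μM ascorbic acid, incubated 10 min at room temperature with varying compound concentrations. HRP/Amplex Red mixture then added to quantify H2O2 formed.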

As to `C#CCN(CCC1CCN(Cc2ccccc2)CC1)Cc1ccc2cccc(O)c2n1`, the Ratio IC50 is 52 in the assay filed under Homo sapiens [1] and greater than 2.8 in the assay listed under Homo sapiens [2].
Take `C#CCN(Cc1ccc(O)c2ncccc12)C(C#N)CCC1CCN(Cc2ccccc2)CC1` (stereo not given): in the assay filed under Homo sapiens [2], the Ratio IC50 is 1.8.
Consider `C#CCN(Cc1ccc2cccc(O)c2n1)C(C#N)C1CCN(Cc2ccccc2)CC1` (stereo not given), for which the figures for the Ratio IC50 in the assay filed under Homo sapiens [1] and in the assay filed under Homo sapiens [2] were 2140 and greater than 9.8, respectively.
In the same order, the values of `C#CCN(Cc1ccc2cccc(O)c2n1)C(C#N)CC1CCN(Cc2ccccc2)CC1` (stereo not given) are 1650 and greater than 8.2.
The matching figures for `C#CCN(Cc1ccc2cccc(O)c2n1)CC1CCN(Cc2ccccc2)CC1`: 152 and greater than 2.2.
With `Cc1c(C)c2c(c(C)c1O)CCC(C)(C(=O)O)O2` (stereo not given), the TIME in assay [3] was in the range of 1.67 to 2 h. The result in assay [4] was Active.
With `COc1ccc2[nH]cc(CCNC(C)=O)c2c1`, the Activity in assay [5] was determined as 2.51 equiv.
Consider `C#CCN(CCCC1CCN(Cc2ccccc2)CC1)Cc1ccc2cccc(O)c2n1`, for which the values for the Ratio IC50 in the assay filed under Homo sapiens [1] and in the assay listed under Homo sapiens [2] were 65 and greater than 2.7, respectively.
`C#CCN(Cc1ccc2cccc(O)c2n1)C(C#N)CCC1CCN(Cc2ccccc2)CC1` (stereo not given): in assay [3], the TIME was in the range of 0.833 to 1 h. The values for the Activity entry in assay [6] and in assay [5] were “Dose-dependent effect” and 1.12 equiv, respectively. Also, in assay [7], the inhibition entry is “Active”. The Ratio IC50 is 0.7 in the assay listed under Homo sapiens [1] and greater than 9.9 in the assay filed under Homo sapiens [2].
